Assay results reported in ChEMBL document CHEMBL1649137, “Genetic analysis of factors affecting susceptibility of Bacillus subtilis to daptomycin” (2009).
Values after ≈ are worked out from the molar mass of the structure shown.

Tests used:
Bacillus subtilis [1] = assay: Antibacterial activity against psd and mprF gene-deficient Bacillus subtilis CU1065 mutant by liquid growth inhibition assay; type: functional
In short: (§1)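 Daptomycin MIC by liquid growth inhibition. Overnight cultures diluted 1:100, grown to mid-log, rediluted to 5 × 10^5 CFU/ml in Mueller-Hinton broth with 50 mg/liter Ca2+. At least 10 concentrations near the predicted MIC, plus a no-drug control, added at start; 200 μl. OD600 read every 20 min for 24 h at 37°C with shaking. Inhibition: 24 h OD600 <0.05. MIC is the mode of at least triplicates.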

Bacillus subtilis [2] = assay: Decrease in yvzC gene expression in Bacillus subtilis W168 by microarray analysis; type: functional
In short: (§2)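 W168 grown in Ca2+-supplemented Mueller-Hinton broth at 37°C to OD600 0.4, split, and one half exposed to 1 μg/ml daptomycin for 20 min. Total RNA from three biological replicates; cDNA labeled with Alexa Fluor 555/647 and co-hybridized at 42°C for 16–18 h. Genes with summed intensity <20 or SD > mean were dropped. Fold change is treated/untreated signal, from ≥6 spot measurements.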

Bacillus subtilis [3] = assay: Induction of yebC gene expression in Bacillus subtilis W168 by microarray analysis; type: functional; in short: as §2
Bacillus subtilis [4] = assay: Antibacterial activity against psd gene-deficient Bacillus subtilis CU1065 mutant by liquid growth inhibition assay; type: functional; in short: as §1
Bacillus subtilis [5] = assay: Decrease in lmrB gene expression in Bacillus subtilis W168 by microarray analysis; type: functional; in short: as §2
Bacillus subtilis [6] = assay: Decrease in hutM gene expression in Bacillus subtilis W168 by microarray analysis; type: functional; in short: as §2
Bacillus subtilis [7] = assay: Induction of ydjP gene expression in Bacillus subtilis W168 by microarray analysis; type: functional; in short: as §2
Bacillus subtilis [8] = assay: Antibacterial activity against sigX gene-deficient Bacillus subtilis CU1065 mutant by liquid growth inhibition assay; type: functional; in short: as §1
Bacillus subtilis [9] = assay: Decrease in yvkN gene expression in Bacillus subtilis W168 by microarray analysis; type: functional; in short: as §2
Bacillus subtilis [10] = assay: Antibacterial activity against liaH and sigW gene-deficient Bacillus subtilis CU1065 mutant by liquid growth inhibition assay; type: functional; in short: as §1
Bacillus subtilis [11] = assay: Induction of yoeB gene expression in Bacillus subtilis W168 by microarray analysis; type: functional; in short: as §2
Bacillus subtilis [12] = assay: Induction of yhdL gene expression in Bacillus subtilis W168 by microarray analysis; type: functional; in short: as §2
Bacillus subtilis [13] = assay: Induction of yuaF gene expression in Bacillus subtilis W168 by microarray analysis; type: functional; in short: as §2
Bacillus subtilis [14] = assay: Decrease in ywdE gene expression in Bacillus subtilis W168 by microarray analysis; type: functional; in short: as §2
Bacillus subtilis [15] = assay: Antibacterial activity against liaH, pspA and sigW gene-deficient Bacillus subtilis CU1065 mutant by liquid growth inhibition assay; type: functional; in short: as §1
Bacillus subtilis [16] = assay: Decrease in yvpB gene expression in Bacillus subtilis W168 by microarray analysis; type: functional; in short: as §2
Bacillus subtilis [17] = assay: Antibacterial activity against Bacillus subtilis CU1065 mutant by liquid growth inhibition assay; type: functional; in short: as §1
Bacillus subtilis [18] = assay: Induction of ydaH gene expression in Bacillus subtilis W168 by microarray analysis; type: functional; in short: as §2
Bacillus subtilis [19] = assay: Antibacterial activity against Bacillus subtilis CU1065 harboring IPTG-induced pgsA by liquid growth inhibition assay; type: functional; in short: as §1
Bacillus subtilis [20] = assay: Antibacterial activity against sigW gene-deficient Bacillus subtilis CU1065 mutant by liquid growth inhibition assay; type: functional; in short: as §1
Bacillus subtilis [21] = assay: Induction of yvrI gene expression in Bacillus subtilis W168 by microarray analysis; type: functional
In short: (§3)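 W168 cultures in Mueller-Hinton broth with 50 mg/liter Ca2+, 37°C with shaking, grown to mid-log phase (OD600 0.4) from a 1:1,000 overnight dilution. Split: one half given 1 μg/ml daptomycin for 20 min, the other left untreated. Total RNA from three biological replicates; cDNA labeled with Alexa Fluor 555 or 647 and hybridized 16 to 18 h at 42°C. Induction = treated/untreated signal intensity, duplicate spots on three arrays.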

Bacillus subtilis [22] = assay: Antibacterial activity against pspA gene-deficient Bacillus subtilis CU1065 mutant by liquid growth inhibition assay; type: functional; in short: as §1
Bacillus subtilis [23] = assay: Antibacterial activity against ywnE gene-deficient Bacillus subtilis CU1065 mutant by liquid growth inhibition assay; type: functional; in short: as §1
Bacillus subtilis [24] = assay: Antibacterial activity against mprF and pspA gene-deficient Bacillus subtilis CU1065 mutant by liquid growth inhibition assay; type: functional; in short: as §1
Bacillus subtilis [25] = assay: Antibacterial activity against Bacillus subtilis W168 mutant with alteration in membrane composition at 25 degC by liquid growth inhibition assay; type: functional
In short: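 Mid-log cells diluted to 5 × 10^5 CFU/ml in Mueller-Hinton broth with 50 mg/liter Ca2+. At least 10 concentrations near the predicted MIC, plus an untreated control, present from the start. Growth followed by OD600. Inhibition: final 24 h OD600 <0.05. MIC is the mode of at least triplicates.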

Bacillus subtilis [26] = assay: Antibacterial activity against des and pspA gene-deficient Bacillus subtilis W168 mutant by liquid growth inhibition assay
Bacillus subtilis [27] = assay: Induction of yuaG gene expression in Bacillus subtilis W168 by microarray analysis; type: functional; in short: as §2
Bacillus subtilis [28] = assay: Antibacterial activity against sigXM and liaIH gene-deficient Bacillus subtilis CU1065 mutant by liquid growth inhibition assay; type: functional; in short: as §1
Bacillus subtilis [29] = assay: Induction of ywaC gene expression in Bacillus subtilis W168 by microarray analysis; type: functional; in short: as §3
Bacillus subtilis [30] = assay: Antibacterial activity against mprF and pssA gene-deficient Bacillus subtilis CU1065 mutant by liquid growth inhibition assay; type: functional; in short: as §1
Bacillus subtilis [31] = assay: Induction of maf gene expression in Bacillus subtilis W168 by microarray analysis; type: functional; in short: as §2
Bacillus subtilis [32] = assay: Antibacterial activity against liar gene-deficient Bacillus subtilis W168 mutant by liquid growth inhibition assay; type: functional; in short: as §1
Bacillus subtilis [33] = assay: Induction of bcrC gene expression in Bacillus subtilis W168 by microarray analysis; type: functional; in short: as §2
Bacillus subtilis [34] = assay: Antibacterial activity against liaIH and pspA gene-deficient Bacillus subtilis CU1065 mutant by liquid growth inhibition assay; type: functional; in short: as §1
Bacillus subtilis [35] = assay: Antibacterial activity against sigWM gene-deficient Bacillus subtilis CU1065 double mutant by liquid growth inhibition assay; type: functional; in short: as §1
Bacillus subtilis [36] = assay: Antibacterial activity against sigMWX and pspA gene-deficient Bacillus subtilis CU1065 mutant by liquid growth inhibition assay; type: functional; in short: as §1
Bacillus subtilis [37] = assay: Induction of yhcZ gene expression in Bacillus subtilis W168 by microarray analysis; type: functional; in short: as §2
Bacillus subtilis [38] = assay: Antibacterial activity against liaIH and mprF gene-deficient Bacillus subtilis W168 mutant by liquid growth inhibition assay; type: functional; in short: as §1
Bacillus subtilis [39] = assay: Decrease in yisY gene expression in Bacillus subtilis W168 by microarray analysis; type: functional; in short: as §2
Bacillus subtilis [40] = assay: Induction of yhcY gene expression in Bacillus subtilis W168 by microarray analysis; type: functional; in short: as §2
Bacillus subtilis [41] = assay: Antibacterial activity against mprF gene-deficient Bacillus subtilis CU1065 mutant by liquid growth inhibition assay; type: functional; in short: as §1
Bacillus subtilis [42] = assay: Decrease in yitI gene expression in Bacillus subtilis W168 by microarray analysis; type: functional; in short: as §2
Bacillus subtilis [43] = assay: Induction of murG gene expression in Bacillus subtilis W168 by microarray analysis; type: functional; in short: as §2
Bacillus subtilis [44] = assay: Decrease in ywhE gene expression in Bacillus subtilis W168 by microarray analysis; type: functional; in short: as §2
Bacillus subtilis [45] = assay: Induction of yvrL gene expression in Bacillus subtilis W168 by microarray analysis; type: functional; in short: as §3
Bacillus subtilis [46] = assay: Antibacterial activity against liaH and yhcYZ gene-deficient Bacillus subtilis W168 mutant by liquid growth inhibition assay; type: functional; in short: as §1
Bacillus subtilis [47] = assay: Decrease in degR gene expression in Bacillus subtilis W168 by microarray analysis; type: functional; in short: as §2
Bacillus subtilis [48] = assay: Increase in yfiC gene expression in Bacillus subtilis W168 by microarray analysis
Bacillus subtilis [49] = assay: Induction of liaS gene expression in Bacillus subtilis W168 by microarray analysis; type: functional; in short: as §2
Bacillus subtilis [50] = assay: Induction of ywrE gene expression in Bacillus subtilis W168 by microarray analysis; type: functional; in short: as §3

CCCCCCCCCC(=O)N[C@@H](Cc1c[nH]c2ccccc12)C(=O)N[C@H](CC(N)=O)C(=O)N[C@@H](CC(=O)O)C(=O)N[C@@H]1C(=O)NCC(=O)N[C@@H](CCCN)C(=O)N[C@@H](CC(=O)O)C(=O)N[C@H](C)C(=O)N[C@@H](CC(=O)O)C(=O)NCC(=O)N[C@H](CO)C(=O)N[C@@H]([C@H](C)CC(=O)O)C(=O)N[C@@H](CC(=O)c2ccccc2N)C(=O)O[C@@H]1C
MIC (Bacillus subtilis [1]): 0.9 µg/mL (≈ 0.555 µM)
fold change (FC) (Bacillus subtilis [2]): 26
fold change (FC) (Bacillus subtilis [3]): 3.6
MIC (Bacillus subtilis [4]): 1 µg/mL (≈ 0.617 µM)
fold change (FC) (Bacillus subtilis [5]): 0.5
fold change (FC) (Bacillus subtilis [6]): 3.2
fold change (FC) (Bacillus subtilis [7]): 2
MIC (Bacillus subtilis [8]): 1 µg/mL (≈ 0.617 µM)
fold change (FC) (Bacillus subtilis [9]): 26
MIC (Bacillus subtilis [10]): 0.3 µg/mL (≈ 0.185 µM)
fold change (FC) (Bacillus subtilis [11]): 2.1
fold change (FC) (Bacillus subtilis [12]): 2.5
fold change (FC) (Bacillus subtilis [13]): 4.8
fold change (FC) (Bacillus subtilis [14]): 9.9
MIC (Bacillus subtilis [15]): 0.2 µg/mL (≈ 0.123 µM)
fold change (FC) (Bacillus subtilis [16]): 14
MIC (Bacillus subtilis [17]): 1 µg/mL (≈ 0.617 µM)
fold change (FC) (Bacillus subtilis [18]): 6.2
MIC (Bacillus subtilis [19]): 1 µg/mL (≈ 0.617 µM)
MIC (Bacillus subtilis [20]): 0.8 µg/mL (≈ 0.494 µM)
fold change (FC) (Bacillus subtilis [21]): 574
MIC (Bacillus subtilis [22]): 1 µg/mL (≈ 0.617 µM)
MIC (Bacillus subtilis [23]): 1 µg/mL (≈ 0.617 µM)
MIC (Bacillus subtilis [24]): 0.5 µg/mL (≈ 0.309 µM)
MIC (Bacillus subtilis [25]): 0.7 µg/mL (≈ 0.432 µM)
MIC (Bacillus subtilis [26]): 0.9 µg/mL (≈ 0.555 µM)
fold change (FC) (Bacillus subtilis [27]): 2
MIC (Bacillus subtilis [28]): 0.2 µg/mL (≈ 0.123 µM)
fold change (FC) (Bacillus subtilis [29]): 3.5
MIC (Bacillus subtilis [30]): 0.9 µg/mL (≈ 0.555 µM)
fold change (FC) (Bacillus subtilis [31]): 2.5
MIC (Bacillus subtilis [32]): 0.5 µg/mL (≈ 0.309 µM)
fold change (FC) (Bacillus subtilis [33]): 3.1
MIC (Bacillus subtilis [34]): 0.2 µg/mL (≈ 0.123 µM)
MIC (Bacillus subtilis [35]): 0.7 µg/mL (≈ 0.432 µM)
MIC (Bacillus subtilis [36]): 0.5 µg/mL (≈ 0.309 µM)
fold change (FC) (Bacillus subtilis [37]): 2.2
MIC (Bacillus subtilis [38]): 0.2 µg/mL (≈ 0.123 µM)
fold change (FC) (Bacillus subtilis [39]): 0.5
fold change (FC) (Bacillus subtilis [40]): 3.3
MIC (Bacillus subtilis [41]): 0.5 µg/mL (≈ 0.309 µM)
fold change (FC) (Bacillus subtilis [42]): 2.9
fold change (FC) (Bacillus subtilis [43]): 2.4
fold change (FC) (Bacillus subtilis [44]): 0.4
fold change (FC) (Bacillus subtilis [45]): 535
MIC (Bacillus subtilis [46]): 0.2 µg/mL (≈ 0.123 µM)
fold change (FC) (Bacillus subtilis [47]): 0.5
fold change (FC) (Bacillus subtilis [48]): 3.5
fold change (FC) (Bacillus subtilis [49]): 126
fold change (FC) (Bacillus subtilis [50]): 2.1
